Reference: ChEMBL document CHEMBL4130526, “Structure-Activity Relationship Study of Leucyl-3-epi-deoxynegamycin for Potent Premature Termination Codon Readthrough” (ACS Med Chem Lett, 2017)

Experiments:
[1] = organism: Mus musculus; test: (§1) Mutation read through activity at premature termination codon TGA-containing mouse dystrophin gene exon 23 nucleotide sequence expressed in African green monkey COS7 cells assessed as ratio of luciferase activity to beta-galactosidase activity at 200 uM after 48 hrs by dual luciferase reporter gene assay relative to control; format: cell-based
Procedure, shortened: (§2)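 COS-7 cells carrying a dual-reporter plasmid (β-galactosidase and luciferase genes joined by a TGA-containing stop sequence). Compounds were tested at 200 μM; the dose-dependent series ran 10–200 μM. Activity is reported as a ratio relative to D-MEM control, as mean ± SD, n = 3.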

[2] = test system: NHDF; test: Cytotoxicity against HDF assessed as reduction in cell viability at 200 uM after 48 hrs by WST1 assay; format: cell-based; details: human
[3] = test system: COS-7; test: Cytotoxicity against African green monkey COS7 cells assessed as reduction in cell viability at 200 uM after 48 hrs by WST1 assay; format: cell-based; details: chlorocebus aethiops, cos-7, 48 h
[4] = test system: Mus musculus; test: Mutation read through activity in READ mouse on C57/BL6 background expressing premature termination codon TGA-containing mouse dystrophin gene exon 23 nucleotide sequence gene exon 23 assessed as ratio of luciferase activity to beta-galactosidase activity at 1 mg/20g body weight, sc administered daily for 7 days measured post last dose by dual luciferase reporter gene assay relative to control; format: functional
Procedure, shortened: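 READ mice carry a dual reporter split by a PTC. Subcutaneous injection into the abdominal region at 1 mg in 0.2 mL saline per 20 g body weight, daily for 7 days. Negative control: saline. Positive control: arbekacin. Readthrough reported as mean ± SD.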

[5] = organism: Mus musculus; test: as §1, with “activity” for “activity at 200 uM”; format: cell-based; procedure, shortened: as §2
[6] = organism: Mus musculus; test: as §1, with “TAG-containing” for “TGA-containing”; format: cell-based
[7] = organism: Mus musculus; test: as §1, with “TAA-containing” for “TGA-containing”; format: cell-based
[8] = organism: Mus musculus; test: as §1, with “control relative to in-frame control containing TGG” for “control”; format: cell-based
[9] = biological target: T1, Liver carboxylesterase (Sus scrofa, UniProt Q29550); test: Prodrug conversion assessed as porcine liver esterase-mediated TCP-126 formation at 2 mM up to 6 hrs by RP-HPLC method; format: ADME; details: pig, isolated protein, 2000 µM, TDE = time-dependent effect
T1 sequence (Q29550 whole entry): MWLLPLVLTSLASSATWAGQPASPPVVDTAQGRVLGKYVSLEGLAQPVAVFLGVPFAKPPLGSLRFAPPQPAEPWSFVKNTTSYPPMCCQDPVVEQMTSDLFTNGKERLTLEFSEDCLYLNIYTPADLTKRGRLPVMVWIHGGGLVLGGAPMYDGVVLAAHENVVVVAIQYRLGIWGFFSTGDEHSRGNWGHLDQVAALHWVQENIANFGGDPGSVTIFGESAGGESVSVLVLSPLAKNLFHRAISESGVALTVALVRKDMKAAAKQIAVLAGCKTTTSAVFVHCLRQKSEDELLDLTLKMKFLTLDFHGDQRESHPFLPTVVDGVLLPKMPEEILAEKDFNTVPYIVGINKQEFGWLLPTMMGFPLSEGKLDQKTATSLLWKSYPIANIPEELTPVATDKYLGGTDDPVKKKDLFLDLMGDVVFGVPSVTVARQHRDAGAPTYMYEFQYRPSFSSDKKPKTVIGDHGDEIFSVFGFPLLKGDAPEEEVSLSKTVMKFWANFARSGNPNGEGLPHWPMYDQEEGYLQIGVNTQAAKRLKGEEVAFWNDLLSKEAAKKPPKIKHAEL
Procedure, shortened: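 Incubated with porcine liver esterase (110 units/mL) in 100 mM phosphate buffer, pH 7.4, at 37 °C. Reaction mixtures were analysed by RP-HPLC over time for conversion to the parent compound. The new metabolite peak was collected and identified by high-resolution MS.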

[10] = test system: Mus musculus; test: Acute toxicity in B10 mouse assessed reduction in body weight at 10 mg/day/20g body weight, sc for 14 days and measured on day 1; format: organism-based; details: in vivo, 336 h
Procedure, shortened: (§3)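 Single subcutaneous injection into the abdominal region of B10 mice at 10 mg day–1 20 g–1 body weight, given only once. Body weight tracked over 2 weeks. Treated group n = 4; saline-injected B10 mice (n = 3) served as controls.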

[11] = test system: Mus musculus; test: Acute toxicity in B10 mouse assessed as change in body weight at 10 mg/day/20g body weight, sc for 14 days and measured on 1 to 7 and 14 days; format: organism-based; details: in vivo, 336 h; procedure, shortened: as §3
[12] = Stability in 100 mM phosphate buffer (pH 7.4) assessed as parent compound remaining at 200 uM measured after 6 hrs in absence of esterase by RP-HPLC and high-resolution mass spectrometry method

Row | Structure (SMILES) | fold change (FC) [1] | Activity [2] | Activity [3] | further results
1 | CN(CC(=O)O)NC(=O)C[C@H](CCCN)NC(=O)[C@@H](N)Cc1ccc(O)cc1 | 1.92 | – | – | –
2 | CC(C)C[C@H](O)C(=O)N[C@@H](CCCN)CC(=O)NN(C)CC(=O)O | 1.33 | – | – | –
3 | COc1cccc(COC(=O)CN(C)NC(=O)C[C@H](CCCN)NC(=O)[C@@H](N)CC(C)C)c1 | 5.15 | Non-Toxic | Non-Toxic | –
4 | CN(CC(=O)O)NC(=O)C[C@H](N)C[C@@H](O)CN | 1.54 | – | – | –
5 | NCC[C@H](O)C(=O)N[C@@H]1C[C@H](N)[C@@H](O[C@H]2O[C@H](CN)CC[C@H]2N)[C@H](O)[C@H]1O[C@H]1O[C@H](CO)[C@@H](O)[C@H](N)[C@H]1O [ARBEKACIN] | – | – | – | fold change (FC) [4]: 1.94
6 | CC(C)C[C@@H](N)C(=O)N[C@@H](CCCN)CC(=O)NN(C)CC(=O)O | 1.3 | – | – | –
7 | CC(C)C[C@H](N)C(=O)N[C@@H](CCCN)CC(=O)NN(C)CC(=O)OCc1ccccc1Br | 8.84 to 8.89 | Non-Toxic | Non-Toxic | Activity [5]: Dose-dependent effect; fold change (FC) [6]: 2.55; fold change (FC) [7]: 1.22; Activity [8]: 2.69%; Drug metabolism [9]: Tde; fold change (FC) [4]: 1.59; Activity [10]: Toxic; Activity [11]: Non-Toxic; remaining at 6 h, 200 µM [12]: 99%
8 | CN(CC(=O)O)NC(=O)C[C@H](CCCN)NC(=O)CN | 2.1 | – | – | –
9 | CN[C@@H]1[C@@H](O)[C@@H](O[C@H]2[C@H](O)[C@@H](O[C@H]3O[C@H]([C@H](C)O)[C@@H](O)[C@H](O)[C@H]3N)[C@H](N)C[C@@H]2N)OC[C@]1(C)O | 7.2 | Non-Toxic | Non-Toxic | –
10 | CC(C)[C@H](N)C(=O)N[C@@H](CCCN)CC(=O)NN(C)CC(=O)O | 1.87 | – | – | –
11 | CC(C)C[C@H](N)C(=O)N[C@@H](CCCN)CC(=O)NN(C)CC(=O)OCc1cccc(Cl)c1 | 5.37 | Non-Toxic | Non-Toxic | –
12 | CC(C)C[C@H](N)C(=O)N[C@@H](CCCN)CC(=O)NN(C)CC(=O)OCc1ccccc1 | 8.92 | Non-Toxic | Non-Toxic | –
13 | CN(CC(=O)O)NC(=O)C[C@H](CCCN)NC(=O)[C@@H](N)Cc1ccccc1 | 2.13 | – | – | –
14 | CC(C)C[C@H](N)C(=O)N[C@@H](CCCN)CC(=O)NN(C)CC(=O)O | 2.25 to 2.72 | Non-Toxic | Non-Toxic | fold change (FC) [6]: 1.3; fold change (FC) [7]: 1.11
15 | CC(C)C[C@H](N)C(=O)N[C@@H](CCCN)CC(=O)NN(C)CC(=O)OCc1ccccc1[N+](=O)[O-] | 9.15 | Non-Toxic | Non-Toxic | –
